Reference: ChEMBL document CHEMBL1649147, “Antistaphylococcal activity of dihydrophthalazine antifolates, a family of novel antibacterial drugs” (2009)
≈ marks a conversion by molar mass, not a printed value.

How the values were obtained:
[1] = test system: Staphylococcus epidermidis; test: Antibacterial activity against methicillin-resistant coagulase-negative Staphylococcus epidermidis 345 by broth macrodilution method; assay type: functional
[2] = test system: coagulase-negative staphylococci; test: Antibacterial activity against Tmp-susceptible coagulase-negative staphylococci by agar dilution method
Staphylococcus aureus [3] = test: Antibacterial activity against Tmp-resistant Staphylococcus aureus by agar dilution method; assay type: functional
Outline: (§1)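 MICs by agar dilution on Mueller-Hinton agar following CLSI guidelines. S. aureus ATCC 29213 and E. faecalis ATCC 29212 were run as quality controls with each set, and test-strain MICs were kept only if control MICs fell within acceptable ranges.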

Staphylococcus aureus [4] = test: Antibacterial activity against vancomycin-resistant Staphylococcus aureus VRS1 by broth macrodilution method; assay type: functional
Outline: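 Michigan VRSA strain, one of 12 staphylococci later used in time-kill studies. MIC was determined by broth macrodilution and reported in μg/ml.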

Staphylococcus aureus [5] = test: Antibacterial activity against methicillin-resistant and vancomycin-resistant Staphylococcus aureus VRS1 by agar dilution method; assay type: functional
Outline: (§2)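 Agar dilution on Mueller-Hinton agar per CLSI guidelines. S. aureus ATCC 29213 and E. faecalis ATCC 29212 were run with each set, and test MICs were accepted only when the control strains fell within acceptable ranges.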

Staphylococcus aureus [6] = test: microbe, parasite or virus in culture; details: ATCC29213
[7] = test system: coagulase-negative staphylococci; test: Antibacterial activity against methicillin-susceptible coagulase-negative staphylococci by agar dilution method
[8] = test system: Staphylococcus epidermidis; test: Antibacterial activity against methicillin-resistant coagulase-negative Staphylococcus epidermidis 197 after 50 passages by agar dilution method; assay type: functional
Outline: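 Daily serial passage for up to 50 days at 35°C for 24 h in 1 ml MHB. Each transfer used 10 µl from the tube nearest the MIC (1–2 dilutions below) with the same turbidity as the drug-free control. MICs were measured by agar dilution, with changes given as log2 steps.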

Staphylococcus aureus [9] = test: Antibacterial activity against Tmp-susceptible Staphylococcus aureus by agar dilution method; assay type: functional; outline: as §1
[10] = test system: Staphylococcus epidermidis; test: Antibacterial activity against methicillin-resistant, vancomycin-intermediate coagulase-negative Staphylococcus epidermidis 225 by agar dilution method; assay type: functional; outline: as §2
[11] = test system: coagulase-negative staphylococci; test: Antibacterial activity against methicillin-resistant coagulase-negative staphylococci by agar dilution method
[12] = test system: Staphylococcus epidermidis; test: Antibacterial activity against methicillin-resistant coagulase-negative Staphylococcus epidermidis 074 by broth macrodilution method; assay type: functional
[13] = test system: coagulase-negative staphylococci; test: Antibacterial activity against Tmp-resistant coagulase-negative staphylococci by agar dilution method
Staphylococcus aureus [14] = test: microbe, parasite or virus in culture; details: ATCC43300
[15] = test system: Staphylococcus epidermidis; test: Antibacterial activity against methicillin-resistant coagulase-negative Staphylococcus epidermidis 197 by broth macrodilution method; assay type: functional
Staphylococcus aureus [16] = test: Antibacterial activity against methicillin-susceptible Staphylococcus aureus by agar dilution method; assay type: functional; outline: as §2
Staphylococcus aureus [17] = test: Antibacterial activity against methicillin-resistant Staphylococcus aureus 507 by broth macrodilution method; assay type: functional
Staphylococcus aureus [18] = test: Antibacterial activity against Tmp-susceptible coagulase-negative Staphylococcus aureus by agar dilution method; assay type: functional; outline: as §1
[19] = test system: Staphylococcus epidermidis; test: Antibacterial activity against methicillin-susceptible coagulase-negative Staphylococcus epidermidis 051 by broth macrodilution method; assay type: functional
[20] = test system: Staphylococcus epidermidis; test: Antibacterial activity against methicillin-resistant coagulase-negative Staphylococcus epidermidis 225 by broth macrodilution method; assay type: functional
Staphylococcus aureus [21] = test: Antibacterial activity against methicillin-resistant Staphylococcus aureus by agar dilution method; assay type: functional; outline: as §2
Staphylococcus aureus [22] = test: Antibacterial activity against methicillin-resistant Staphylococcus aureus ATCC 43300 by broth macrodilution method; assay type: functional; details: ATCC43300
Staphylococcus aureus [23] = test: Antibacterial activity against methicillin-susceptible, vancomycin-intermediate Staphylococcus aureus 505 by broth macrodilution method; assay type: functional
Staphylococcus aureus [24] = test: Antibacterial activity against methicillin-susceptible Staphylococcus aureus ATCC 29213 by broth macrodilution method; assay type: functional; details: ATCC29213
Staphylococcus aureus [25] = test: microbe, parasite or virus in culture; details: 505
Staphylococcus aureus [26] = test: Antibacterial activity against methicillin-resistant Staphylococcus aureus 145 by broth macrodilution method; assay type: functional
[27] = test system: Staphylococcus epidermidis; test: Antibacterial activity against methicillin-resistant, Linezolid non-susceptible coagulase-negative Staphylococcus epidermidis 345 by agar dilution method; assay type: functional
[28] = test system: Staphylococcus epidermidis; test: Antibacterial activity against methicillin-susceptible coagulase-negative Staphylococcus epidermidis 057 by broth macrodilution method; assay type: functional
Staphylococcus aureus [29] = test: Antibacterial activity against methicillin-susceptible Staphylococcus aureus 505 by broth macrodilution method; assay type: functional

## COc1cc(Cc2cnc(N)nc2N)cc(OC)c1OC [TRIMETHOPRIM]
[1]
  MIC: > 128 µg/mL
[2]
  MIC50: 0.25 µg/mL (≈ 0.861 µM)
  MIC90: 2 µg/mL (≈ 6.89 µM)
Staphylococcus aureus [3]
  MIC: 32 µg/mL (≈ 110 µM)
  MIC50: > 128 µg/mL
Staphylococcus aureus [4]
  MIC: > 128 µg/mL
Staphylococcus aureus [5]
  MIC: > 128 µg/mL
Staphylococcus aureus [6]
  MIC: > 128 µg/mL
[7]
  MIC90: 64 µg/mL (≈ 220 µM)
[8]
  MIC: 64 µg/mL (≈ 220 µM)
Staphylococcus aureus [9]
  MIC50: 0.5 µg/mL (≈ 1.72 µM)
  MIC90: 0.5 µg/mL (≈ 1.72 µM)
[10]
  MIC: > 128 µg/mL
[11]
  MIC50: 128 µg/mL (≈ 441 µM)
[12]
  MIC: 4 µg/mL (≈ 13.8 µM)
[13]
  MIC50: > 128 µg/mL
Staphylococcus aureus [14]
  MIC: > 128 µg/mL
[15]
  MIC: 0.5 µg/mL (≈ 1.72 µM)
Staphylococcus aureus [16]
  MIC50: 0.5 µg/mL (≈ 1.72 µM)
  MIC90: > 128 µg/mL
Staphylococcus aureus [17]
  MIC: 128 µg/mL (≈ 441 µM)
Staphylococcus aureus [18]
  MIC: 0.03 µg/mL (≈ 0.103 µM)
[19]
  MIC: 128 µg/mL (≈ 441 µM)
[20]
  MIC: > 128 µg/mL
Staphylococcus aureus [21]
  MIC: ≤ 0.008 µg/mL
  MIC50: 0.5 µg/mL (≈ 1.72 µM)
Staphylococcus aureus [22]
  MIC: 1 µg/mL (≈ 3.44 µM)
Staphylococcus aureus [23]
  MIC: 1 µg/mL (≈ 3.44 µM)
Staphylococcus aureus [24]
  MIC: 1 µg/mL (≈ 3.44 µM)
Staphylococcus aureus [25]
  MIC: > 128 µg/mL
Staphylococcus aureus [26]
  MIC: > 128 µg/mL
[27]
  MIC: > 128 µg/mL
[28]
  MIC: 128 µg/mL (≈ 441 µM)
Staphylococcus aureus [29]
  MIC: 1 µg/mL (≈ 3.44 µM)
